Results from different studies.
Each line is one published result; the experiments were not run side by side.
SIRT6: NAD-dependent protein deacylase sirtuin-6 (SIRT6, Homo sapiens, UniProt Q8N6T7)
BRD7: Bromodomain-containing protein 7 (BRD7, Homo sapiens, UniProt Q9NPI1)
PBK: Lymphokine-activated killer T-cell-originated protein kinase (PBK, Homo sapiens, UniProt Q96KB5)
VRK1: Serine/threonine-protein kinase VRK1 (VRK1, Homo sapiens, UniProt Q99986)

`Cc1cc(NC(=O)c2cccc3cc(-c4cccc5[nH]nc(N)c45)ccc23)ccc1F` has an activity vs control of 96% (Angiopoietin-1 receptor (TEK, Homo sapiens, UniProt Q02763); enzyme activity, inhibitor; 0.1 µM).
`Nc1nonc1-n1cc(C(=O)N/N=C/c2ccccc2Cl)nn1` has a remaining activity of 22.8% (SIRT6; enzyme activity, inhibitor, fluorescence; 100 µM).
For `C[S+]([O-])c1ccc(-c2nc(-c3ccncc3)c(-c3ccc(F)cc3)[nH]2)cc1` (stereo not shown), the ΔTm was 0.34 °C (BRD7; thermal stability, DSF; 10 µM).
The inhibition of `NC(=O)c1ccc(C(=O)NOCc2ccccc2Cl)cc1` is reported as 78.2% (SIRT6; enzyme activity, inhibitor, fluorescence; 100 µM).
The ΔTm of `Cn1c2c(c3ccc(Cl)c(Cl)c31)C(C#N)C1(CCNCC1)NC2=O` (racemic) is reported as -0.9 °C (PBK; thermal stability, DSF; 10 µM).
For `Nc1nonc1-n1cc(C(=O)N/N=C/c2ccccc2)nn1`, the remaining activity was 38.9% (SIRT6; enzyme activity, inhibitor, fluorescence; 100 µM).
With `O=C(Nc1ccc(S(=O)(=O)N2CCC(Cl)CC2)cc1)c1ccc([N+](=O)[O-])o1` the inhibition was 6% (Voltage-dependent L-type calcium channel subunit alpha-1C (Cacna1c, Rattus norvegicus, UniProt P22002); cell-free assay; 10 µM).
With `NC(=O)c1ccc(C(=O)NOCc2ccc(C(F)(F)F)cc2)cc1` the inhibition was 87% (SIRT6; enzyme activity, inhibitor, fluorescence; 100 µM).
The remaining activity of `Nc1nonc1-n1cc(C(=O)N/N=C/c2ccc(C(F)(F)F)cc2[N+](=O)[O-])nn1` is reported as 24.9% (SIRT6; enzyme activity, inhibitor, fluorescence; 100 µM).
With `Cc1cc2c(cc1N1C(=O)c3cccc4c(Cl)ccc(c34)C1=O)n(C)c(=O)n2C` the ΔTm was 2.3 °C (BRD7; thermal stability, DSF; 10 µM).
With `Cn1c2c(c3ccc(Cl)c(Cl)c31)C(C#N)C1(CCCC1)NC2=O` (stereo not shown) the ΔTm was 0 °C (VRK1; thermal stability, DSF; 10 µM).
`CC(C)(O)c1cn(-c2ccc(-c3cccc(S(C)(=O)=O)c3)cc2)c(C(C)(C)c2ccccc2Cl)n1` gave an Emax of 72% (Oxysterols receptor LXR-beta (NR1H2, Homo sapiens, UniProt P55055); reporter gene, agonist; CV-1).
For `CCN1CCC2(CC1)NC(=O)c1c(c3ccc(Cl)c(Cl)c3n1C)C2C#N` (racemic), the ΔTm was -0.4 °C (VRK1; thermal stability, DSF; 10 µM).
`NS(=O)(=O)c1ccc(C(=O)NOCc2ccccc2)cc1` has an inhibition of 47.4% (SIRT6; enzyme activity, inhibitor, fluorescence; 100 µM).
With `Cn1c2c(Cl)c(Cl)ccc2c2cc(N)[nH]c(=O)c21` the ΔTm was 1.3 °C (VRK1; thermal stability, DSF; 10 µM).
`NC(=O)c1ccc(C(=O)NOCc2cc(Cl)cc(Cl)c2)cc1` has an inhibition of 88.2% (SIRT6; enzyme activity, inhibitor, fluorescence; 100 µM).
For `Cn1c2c(c3ccccc31)C(C#N)C(C)(C)NC2=O` (stereo not shown), the ΔTm was -0.1 °C (VRK1; thermal stability, DSF; 10 µM).
`Nc1ncnc2occ(-c3ccc(NC(=O)Nc4cc(C(F)(F)F)ccc4F)cc3)c12` gave a remaining signal of 1.5% (Serine/threonine-protein kinase TNNI3K (TNNI3K, Homo sapiens, UniProt Q59H18); cell-free assay; 20 µM).
`Nc1nonc1-n1cc(C(=O)N/N=C/c2ccc([N+](=O)[O-])cc2)nn1` has a remaining activity of 24.8% (SIRT6; enzyme activity, inhibitor, fluorescence; 100 µM).
For `CC(N)c1ccc(C(=O)NOCc2ccc(C(F)(F)F)cc2)cc1` (stereo not shown), the inhibition was 89.2% (SIRT6; enzyme activity, inhibitor, fluorescence; 100 µM).
`CCC1(CC)NC(=O)c2c(c3ccc(Cl)c(Cl)c3n2C)C1C#N` (stereo not shown) has a ΔTm of 0 °C (VRK1; thermal stability, DSF; 10 µM).
With `NS(=O)(=O)c1ccc(Nc2nc(-c3ccc(F)cc3)c3ccccc3n2)cc1` the remaining binding was 76% (BRD7; binding, competition with immobilised ligand; 1 µM).
With `Cn1c2c(c3ccc(Cl)c(Cl)c31)C(C#N)C(C)(C)NC2=O` (stereo not shown) the ΔTm was 0.1 °C (VRK1; thermal stability, DSF; 10 µM).
With `NCCc1ccc(C(=O)NOCc2ccc(C(F)(F)F)cc2)cc1` the inhibition was 88.4% (SIRT6; enzyme activity, inhibitor, fluorescence; 100 µM).
`N#CC1c2c([nH]c3c(Cl)c(Cl)ccc23)C(=O)NC12CCCCC2` (racemic) gave a ΔTm of 0.8 °C (PBK; thermal stability, DSF; 10 µM).
`Nc1nonc1-n1cc(C(=O)N/N=C/c2cccc(O)c2O)nn1` gave a remaining activity of 27.2% (SIRT6; enzyme activity, inhibitor, fluorescence; 100 µM).
The inhibition of `NC(=O)c1ccc(C(=O)NOCc2ccc(Sc3ccc(F)cc3)c(C(F)(F)F)c2)cc1` is reported as 90.2% (SIRT6; enzyme activity, inhibitor, fluorescence; 100 µM).
For `Nc1nonc1-n1cc(C(=O)N/N=C/c2ccc([N+](=O)[O-])cc2O)nn1`, the remaining activity was 20.6% (SIRT6; enzyme activity, inhibitor, fluorescence; 100 µM).
`Cc1ccc(C(=O)Nc2ccc(CN3CCN(C)CC3)c(C(F)(F)F)c2)cc1C#Cc1cnc2cccnn12` has a remaining activity of 100% (Mitogen-activated protein kinase 6 (MAPK6, Homo sapiens, UniProt Q16659); enzyme activity, inhibitor; 23.5 nM).
`Nc1nonc1-n1cc(C(=O)N/N=C/c2ccccc2C(=O)O)nn1` gave a remaining activity of 84.2% (SIRT6; enzyme activity, inhibitor, fluorescence; 100 µM).
For `Oc1ccc(-c2nc(-c3ccncc3)c(-c3ccc(F)cc3)[nH]2)cc1`, the ΔTm was 1.3 °C (BRD7; thermal stability, DSF; 10 µM).
For `Cc1ccc(C(=O)NCc2ccsc2)cc1C#Cc1cn(C(C)C)c2ncnc(N)c12`, the activity vs control was 119% ([Pyruvate dehydrogenase (acetyl-transferring)] kinase isozyme 4, mitochondrial (PDK4, Homo sapiens, UniProt Q16654); enzyme activity, inhibitor; 1 µM).
For `NC(=O)c1ccc(C(=O)NOCc2ccc3nccnc3c2)cc1`, the inhibition was 61.4% (SIRT6; enzyme activity, inhibitor, fluorescence; 100 µM).
`CC/C(=N\NC(=O)NCc1cccc(O)c1)c1ccc(O)c(C)c1O` has an inhibition of 2.3% (ALK tyrosine kinase receptor (ALK, Homo sapiens, UniProt Q9UM73, C1156Y); enzyme activity, inhibitor; 0.1 µM).
